APJ antag = antagonists of human APJ apelin receptor. inhibition, % at 20 µM. CHO-K1 APJ beta-arrestin complementation, luminescence. actives 0.32% (n = 330,000). AID 2521;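 active = inhibition above about 40% at 20 µM, limit read from the data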;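 also: cells challenged with 10 nM apelin-13 agonist together with compound; plate controls were apelin-13 plus DMSO wells for no effect and DMSO wells lacking apelin-13 for full effect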
CXCR6 inh = blocks human CXCR6 beta-arrestin recruitment. O00574. CHO-K1 PathHunter CXCR6 beta-arrestin, luminescence. inhibition, % at 20 µM. actives 0.36% (n = 360,000); in the data active = inhibition above about 34%, passing the limit was not always enough;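 also: antagonist mode with CXCL16 agonist at 10 nM final; 0% = 10 nM CXCL16 with DMSO and 100% = unstimulated wells without agonist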
EBI2 block = blocks human EBI2 receptor beta-arrestin signaling; P32249; EBI2 beta-arrestin recruitment, luminescence, 7a,25-OHC stimulated; inhibition, % at 5 µM; actives 0.81% (n = 360,000); AID 651636; in the data active = inhibition above about 38%;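 also: enzyme fragment complementation signal reports receptor beta-arrestin coupling in cells; 0% = agonist plus DMSO wells and 100% = wells without agonist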
APJ ag = APJ receptor agonism; actives 0.11% (n = 330,000); P35414; CHO-K1 APJ PathHunter beta-arrestin, luminescence; 0% DMSO wells, 100% apelin; activation, % at 20 µM; AID 2520;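 active = activation more than six SD over the plate average, tested at 20 µM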;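 also: 0% = DMSO alone and 100% = apelin-13 at 10 nM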
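Assay system: CHO-K1 APJ beta-arrestin complementation cell line / Compound: single test compound dose, 20 µM final, 1% DMSO / Times: overnight seeding, 90 min compound at 25 °C, 1 h detection / Technique: beta-gal luminescence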
CCR6 antagonist = CCR6 (human) receptor antagonism; CHO-K1 CCR6 PathHunter beta-arrestin, luminescence, CCL20-stimulated; actives 0.49% (n = 340,000); P51684; inhibition, % at 20 µM;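 active = compounds whose inhibition of the agonist-driven luminescence signal at 20 µM reaches about 50%, limit read from the data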;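 also: cells stimulated with CCL20 at 14 nM final; plate controls were DMSO with CCL20 for no effect and DMSO without agonist for full effect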
Target sequence (P51684 whole entry, looked up): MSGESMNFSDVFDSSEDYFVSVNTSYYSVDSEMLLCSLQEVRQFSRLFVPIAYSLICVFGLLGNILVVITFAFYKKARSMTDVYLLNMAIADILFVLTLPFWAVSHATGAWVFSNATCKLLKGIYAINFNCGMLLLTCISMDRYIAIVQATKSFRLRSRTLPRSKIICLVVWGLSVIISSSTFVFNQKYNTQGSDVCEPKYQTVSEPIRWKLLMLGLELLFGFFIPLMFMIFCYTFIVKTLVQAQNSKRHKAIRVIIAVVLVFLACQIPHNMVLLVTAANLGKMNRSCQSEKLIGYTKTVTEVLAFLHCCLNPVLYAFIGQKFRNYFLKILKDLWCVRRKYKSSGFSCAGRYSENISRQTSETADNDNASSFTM
EBI2 conf = confirmation of human EBI2 receptor antagonists; shares compounds with EBI2 block; EBI2 beta-arrestin luminescence, 7a,25-OHC antagonism; inhibition, % at 5 µM; actives 29% (n = 2,400);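 active = inhibition of at least 50%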
EBI2 agonist = counter-screen for EBI2 antagonists: EBI2 agonist activity; EBI2-expressing cells, agonist mode, luminescence, 60 min; 0% vehicle, 100% 7α,25-dihydroxycholesterol control; activation, % at 5 µM; AID 652000; 2,400 tested, under 10 active; shares compounds with EBI2 block;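 active = activation of at least 50%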
bGal counter = beta-galactosidase inhibition counter-screen; shares compounds with EBI2 block; purified beta-galactosidase, luminescent Galacton Star, 15 min; inhibition, % at 5 µM; actives 1% (n = 2,400); AID 652176;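 active = replicate-average signal at least 3 plate SD below neutral wells, shown as high inhibition, flagging enzyme-inhibiting false positives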;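 also: 0% = DMSO wells with enzyme and 100% = wells lacking enzyme; higher means stronger loss of beta-gal luminescence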
Starred values were filed as active, the others as inactive; x = not tested or not shown. Rows were chosen to be rich in hits. Some 1.5% of all compounds tested hit in one or more screens of this group.

SMILES | APJ antag | CXCR6 inh | EBI2 block | APJ ag | CCR6 antagonist | EBI2 conf | EBI2 agonist | bGal counter
CNC(=S)N1N=C(c2ccc(Br)cc2)CC1c1ccc(OC)cc1 (configuration not stated) | 5.2 | 9.8 | 88.0* | -3.1 | 2.7 | 86.7* | -0.8 | -21.0
c1ccc(-c2nc(N3CCN(c4ccccc4)CC3)nc(-n3ccnc3)n2)cc1 | 19.9 | 17.0 | 38.3 | -2.1 | 28.3 | x | x | x
CCc1nc2c(OCCn3cccc3)cccn2c1N(C)C(=O)c1ccc(C)cc1 | x | 4.3 | -6.2 | x | x | x | x | x
COC(=O)c1sccc1S(=O)(=O)Nc1ccc(C(O)(C(F)(F)F)C(F)(F)F)cc1 | x | 7.4 | 1.8 | x | x | x | x | x
COc1ccc(C(=O)CCC(=O)N2CCN(c3cccc(Cl)c3)CC2)cc1 | 19.6 | -12.3 | 5.2 | -2.5 | 2.8 | x | x | x
N#Cc1ccc(OCC(O)CN2CCN(C(c3ccccc3)c3ccccc3)CC2)cc1 (configuration not stated) | 2.5 | 3.5 | 88.6* | -1.4 | 9.5 | 58.9* | -0.9 | -11.0
Cc1ncccc1C(=O)N1CCCC(c2cc(C(=O)Nc3ccc(C(C)(C)C)cc3)no2)C1 (configuration not stated) | x | 2.3 | 3.6 | x | x | x | x | x
O=C(c1cc(-c2ccccc2)on1)N1CCN(Cc2ccc3c(c2)OCO3)CC1 | 15.0 | -3.5 | 49.6* | 0.8 | 4.7 | 6.8 | 1.2 | 3.6
CCc1cc(-c2nc(N)ncc2-c2ccc(Br)cc2)c(O)cc1OC | 6.7 | 4.4 | 76.7* | -0.7 | -6.8 | 48.3 | -0.7 | -5.9
NC(=O)CSc1nnc(Cc2csc(Nc3ccc(F)cc3)n2)n1Cc1ccccc1 | 2.5 | 4.2 | 63.2* | -6.1 | 5.4 | 39.7 | -0.5 | 6.6
CCN(CC)S(=O)(=O)c1ccc(Nc2ccc(-c3ccc4c(c3)OCCO4)nn2)cc1 | 0.7 | -0.1 | 48.9* | 3.6 | -5.7 | 25.9 | -1.2 | -12.9
COc1ccc(CCNC(=O)C23CN(Cc4ccccc4)CC2C(c2ccc([N+](=O)[O-])cc2)=NO3)cc1 (configuration not stated) | -7.1 | 2.6 | 60.8* | 0.4 | 3.0 | 29.7 | -1.6 | -12.1
CCC(CC)C(=O)N(C)c1c(C)nc2c(OCc3ccc(C(F)(F)F)cc3)cccn12 | x | 14.0 | 14.1 | x | x | x | x | x
COc1ccc2c(c1)oc1c(SCc3nc4ccccc4[nH]3)nc(C)nc12 | -5.9 | 8.8 | 77.7* | -0.7 | 8.4 | 50.8* | -0.4 | -4.9
CCOC(=O)c1c(C)nc(C)c(C(=O)OCC)c1-c1cccc([N+](=O)[O-])c1 | x | -3.4 | 58.9* | x | x | 34.6 | 0.3 | 7.3
O=C1C=C(c2cccc3c2oc2ccccc23)C[C@@H](c2ccc(F)cc2)C1 | 3.0 | -2.2 | 76.1* | -3.9 | 3.6 | 55.8* | 0.1 | -12.2
O=C(c1cc2cc(F)ccc2[nH]1)N1CCC(Cc2ccccc2)CC1 | 9.4 | -3.9 | 87.5* | -1.3 | 10.8 | 63.2* | 0.6 | 5.9
Clc1ccc(Cl)c(-c2nn3c(COc4ccccc4)nnc3s2)c1 | 36.7 | 3.7 | 53.1* | -6.0 | -3.8 | 25.0 | 1.0 | 10.3
COC(=O)Cc1ccc(NC(=O)c2ccc3c(c2)C(=O)N(CC2CCCO2)C3=O)cc1 (configuration not stated) | -12.1 | -2.6 | 12.7 | 19.1 | 10.5 | x | x | x
Cc1ccc(NC(=S)N/N=C2/CCCCc3ccccc32)cc1 | 22.4 | 5.9 | 18.1 | -6.6 | 22.3 | x | x | x
O=C(CN1CCN(S(=O)(=O)c2ccc(Cl)cc2)CC1)Nc1ccc2c(c1)OCO2 | 0.8 | -3.0 | 10.8 | -1.1 | 3.9 | x | x | x
COc1ccc(NC(=O)c2ccc3c(c2)C(=O)N(CC2CCCO2)C3=O)cc1 (configuration not stated) | 8.6 | -5.1 | 79.7* | 1.0 | -0.1 | 49.9 | 0.9 | 6.9

Bioassay records from PubChem.
